For assay [1], the target named is T1, Calcitonin receptor (Rattus norvegicus, UniProt P32214).
T1 sequence (P32214 whole entry): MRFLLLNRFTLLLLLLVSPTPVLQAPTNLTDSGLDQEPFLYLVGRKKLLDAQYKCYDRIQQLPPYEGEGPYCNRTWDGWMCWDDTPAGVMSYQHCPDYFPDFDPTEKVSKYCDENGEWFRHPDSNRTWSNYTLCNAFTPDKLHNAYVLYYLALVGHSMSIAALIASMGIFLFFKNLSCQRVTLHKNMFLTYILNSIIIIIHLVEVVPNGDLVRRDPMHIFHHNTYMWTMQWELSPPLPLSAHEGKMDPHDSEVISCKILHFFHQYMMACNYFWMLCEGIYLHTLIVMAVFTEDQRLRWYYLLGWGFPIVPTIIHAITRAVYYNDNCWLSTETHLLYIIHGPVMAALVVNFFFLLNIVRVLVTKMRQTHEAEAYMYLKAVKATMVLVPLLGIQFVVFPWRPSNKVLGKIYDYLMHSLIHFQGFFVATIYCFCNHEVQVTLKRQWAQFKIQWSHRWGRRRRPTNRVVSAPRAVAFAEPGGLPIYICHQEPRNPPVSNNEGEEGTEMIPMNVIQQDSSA
Kind of assay: Displacement of [125I]-salmon calcitonin (sCT) from calcitonin receptor of rat brain. The method in brief:
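Male Sprague–Dawley rat (250–350 g) brain membranes (~0.63 mg protein/tube) were shaken on ice for 30 min with 10 pM final [125I-Tyr22]sCT and competitor in 50 mM Tris-HCl pH 7.4 with 34 μM bacitracin. Tubes were centrifuged and the pellets washed, SDS-solubilized and scintillation counted. Nonspecific binding was taken with 1 μM sCT. IC50 came from probit analysis, and relative affinity set sCT = 100%.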
A general note: Displacement assays read how much labelled ligand stays bound in the presence of the test substance.

Assay [2] concerns the target T2, Calcitonin receptor (Homo sapiens, UniProt P30988).
T2 sequence (P30988 whole entry): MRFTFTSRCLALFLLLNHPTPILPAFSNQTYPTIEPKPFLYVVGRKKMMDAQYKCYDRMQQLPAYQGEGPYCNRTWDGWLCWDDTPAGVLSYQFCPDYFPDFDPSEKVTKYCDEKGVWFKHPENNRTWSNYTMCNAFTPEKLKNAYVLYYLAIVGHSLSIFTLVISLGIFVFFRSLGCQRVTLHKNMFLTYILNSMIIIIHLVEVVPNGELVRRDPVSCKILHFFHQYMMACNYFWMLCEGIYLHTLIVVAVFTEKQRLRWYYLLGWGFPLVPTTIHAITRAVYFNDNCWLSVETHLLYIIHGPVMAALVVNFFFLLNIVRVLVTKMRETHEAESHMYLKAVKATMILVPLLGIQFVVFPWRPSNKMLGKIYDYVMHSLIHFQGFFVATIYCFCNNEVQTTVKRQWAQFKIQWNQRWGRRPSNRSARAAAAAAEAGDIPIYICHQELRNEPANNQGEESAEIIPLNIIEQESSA
Put plainly: Inhibition of [125I]-salmon calcitonin (sCT) binding to human calcitonin receptor I1 expressed in HEK293 cells. The class given is cell-based. As to conditions: hek293.

The values that follow come from ChEMBL document CHEMBL1135734, “Side-chain lactam-bridge conformational constraints differentiate the activities of salmon and human calcitonins and reveal a new design concept for potent calcitonin analogues” (J Med Chem, 2002).

Positions of bridges follow the written chain, without caps; N, C: chain ends. Non-standard residues stand in square brackets, D forms with d. Residues, ends and D or L forms follow the SMILES beside them. Orn = NCCC[C@H](N)C(=O)O

In the case of `CC[C@H](C)[C@H](NC(=O)[C@H](C)NC(=O)[C@@H](NC(=O)[C@H](CCC(N)=O)NC(=O)[C@@H]1CCCN1C(=O)[C@H](Cc1ccccc1)NC(=O)[C@@H](NC(=O)[C@H](Cc1c[nH]cn1)NC(=O)[C@@H]1CCCN1C(=O)[C@H](CCCCN)NC(=O)[C@H](CC(N)=O)NC(=O)[C@H](Cc1ccccc1)NC(=O)[C@H](CC(=O)O)NC(=O)[C@H](CCC(N)=O)NC(=O)[C@@H](NC(=O)[C@H](Cc1ccc(O)cc1)NC(=O)[C@@H](NC(=O)CNC(=O)[C@H](CC(C)C)NC(=O)[C@H](CCSC)NC(=O)[C@@H]1CSSC[C@H](N)C(=O)NCC(=O)N[C@@H](CC(N)=O)C(=O)N[C@@H](CC(C)C)C(=O)N[C@@H](CO)C(=O)N[C@@H]([C@@H](C)O)C(=O)N1)[C@@H](C)O)[C@@H](C)O)[C@@H](C)O)[C@@H](C)O)C(=O)NCC(=O)N[C@H](C(=O)NCC(=O)N[C@@H](C)C(=O)N1CCC[C@H]1C(N)=O)C(C)C` (H-CGNLSTCMLGTYTQDFNKPHTFPQTAIGVGAP-NH2; disulfide 1-7), in assay [1], the IC50 is greater than 5000 nM. Besides, in assay [2], the Ki is 400 nM.

`CC(C)C[C@H](NC(=O)[C@H](CCCCN)NC(=O)CNC(=O)[C@H](CC(C)C)NC(=O)[C@@H](NC(=O)[C@H](CS)NC(=O)[C@@H](NC(=O)[C@H](CO)NC(=O)[C@H](CC(C)C)NC(=O)[C@H](CC(N)=O)NC(=O)[C@H](CO)NC(=O)[C@@H](N)CS)[C@@H](C)O)C(C)C)C(=O)N[C@@H](CO)C(=O)N[C@@H](CCC(N)=O)C(=O)N[C@@H](CCC(=O)O)C(=O)N[C@@H](CC(C)C)C(=O)N[C@H]1CC(=O)NCCC[C@@H](C(=O)N[C@@H](Cc2ccc(O)cc2)C(=O)N2CCC[C@H]2C(=O)N[C@@H](CCCN=C(N)N)C(=O)N[C@H](C(=O)N[C@@H](CC(N)=O)C(=O)N[C@H](C(=O)NCC(=O)N[C@@H](CO)C(=O)NCC(=O)N[C@H](C(=O)N2CCC[C@H]2C(N)=O)[C@@H](C)O)[C@@H](C)O)[C@@H](C)O)NC(=O)[C@H](CCC(N)=O)NC(=O)[C@H](CC(C)C)NC(=O)[C@H](CCCCN)NC1=O`: the IC50 in assay [1] stood at 0.326 nM. Moreover, the Ki in assay [2] came out at 0.023 nM.

As to `CC[C@H](C)[C@H](NC(=O)[C@H](C)NC(=O)[C@@H](NC(=O)[C@H](CCC(N)=O)NC(=O)[C@@H]1CCCN1C(=O)[C@H](Cc1ccccc1)NC(=O)[C@@H]1CCCCNC(=O)C[C@H](NC(=O)[C@H](Cc2ccccc2)NC(=O)[C@H](CC(=O)O)NC(=O)[C@H](CCC(N)=O)NC(=O)[C@@H](NC(=O)[C@H](Cc2ccc(O)cc2)NC(=O)[C@@H](NC(=O)CNC(=O)[C@H](CC(C)C)NC(=O)[C@H](CCSC)NC(=O)[C@@H]2CSSC[C@H](N)C(=O)NCC(=O)N[C@@H](CC(N)=O)C(=O)N[C@@H](CC(C)C)C(=O)N[C@@H](CO)C(=O)N[C@@H]([C@@H](C)O)C(=O)N2)[C@@H](C)O)[C@@H](C)O)C(=O)N[C@@H](CCCCN)C(=O)N[C@@H](Cc2ccccc2)C(=O)N[C@@H](Cc2cnc[nH]2)C(=O)N1)[C@@H](C)O)C(=O)NCC(=O)N[C@H](C(=O)NCC(=O)N[C@@H](C)C(=O)N1CCC[C@H]1C(N)=O)C(C)C` (H-CGNLSTCMLGTYTQDFDKFHKFPQTAIGVGAP-NH2; disulfide 1-7; lactam 17-21), the IC50 in assay [1] worked out at 60 nM. Further, the inhibition constant Ki in assay [2] was determined as 195 nM.

Consider `CC[C@H](C)[C@H](NC(=O)[C@H](C)NC(=O)[C@@H](NC(=O)[C@H](CCC(N)=O)NC(=O)[C@@H]1CCCN1C(=O)[C@H](Cc1ccccc1)NC(=O)[C@@H](NC(=O)[C@H](Cc1cnc[nH]1)NC(=O)CNC(=O)[C@@H]1CCCN1C(=O)[C@H](CC(N)=O)NC(=O)[C@H](Cc1ccccc1)NC(=O)[C@H](CC(=O)O)NC(=O)[C@H](CCC(N)=O)NC(=O)[C@@H](NC(=O)[C@H](Cc1ccc(O)cc1)NC(=O)[C@@H](NC(=O)CNC(=O)[C@H](CC(C)C)NC(=O)[C@H](CCSC)NC(=O)[C@@H]1CSSC[C@H](N)C(=O)NCC(=O)N[C@@H](CC(N)=O)C(=O)N[C@@H](CC(C)C)C(=O)N[C@@H](CO)C(=O)N[C@@H]([C@@H](C)O)C(=O)N1)[C@@H](C)O)[C@@H](C)O)[C@@H](C)O)[C@@H](C)O)C(=O)NCC(=O)N[C@H](C(=O)NCC(=O)N[C@@H](C)C(=O)N1CCC[C@H]1C(N)=O)C(C)C` (H-CGNLSTCMLGTYTQDFNPGHTFPQTAIGVGAP-NH2; disulfide 1-7), for which the concentration for half-maximal inhibition (IC50) in assay [1] is greater than 5000 nM. Further, the inhibitory constant (Ki) in assay [2] was greater than 2500 nM.

Regarding `CC[C@H](C)[C@H](NC(=O)[C@H](C)NC(=O)[C@@H](NC(=O)[C@H](CCC(N)=O)NC(=O)[C@@H]1CCCN1C(=O)[C@H](Cc1ccccc1)NC(=O)[C@@H](NC(=O)[C@H](Cc1c[nH]cn1)NC(=O)[C@H](CCCCN)NC(=O)[C@@H]1CCCN1C(=O)[C@H](CC(N)=O)NC(=O)[C@H](Cc1ccccc1)NC(=O)[C@H](CC(=O)O)NC(=O)[C@H](CCC(N)=O)NC(=O)[C@@H](NC(=O)[C@H](Cc1ccc(O)cc1)NC(=O)[C@@H](NC(=O)CNC(=O)[C@H](CC(C)C)NC(=O)[C@H](CCSC)NC(=O)[C@@H]1CSSC[C@H](N)C(=O)NCC(=O)N[C@@H](CC(N)=O)C(=O)N[C@@H](CC(C)C)C(=O)N[C@@H](CO)C(=O)N[C@@H]([C@@H](C)O)C(=O)N1)[C@@H](C)O)[C@@H](C)O)[C@@H](C)O)[C@@H](C)O)C(=O)NCC(=O)N[C@H](C(=O)NCC(=O)N[C@@H](C)C(=O)N1CCC[C@H]1C(N)=O)C(C)C` (H-CGNLSTCMLGTYTQDFNPKHTFPQTAIGVGAP-NH2; disulfide 1-7), the concentration for half-maximal inhibition (IC50) in assay [1] was greater than 5000 nM. Moreover, the inhibitory constant (Ki) in assay [2] came out at 2570 nM.

Consider `CC[C@H](C)[C@H](NC(=O)[C@H](C)NC(=O)[C@@H](NC(=O)[C@H](CCC(N)=O)NC(=O)[C@@H]1CCCN1C(=O)[C@H](Cc1ccccc1)NC(=O)[C@@H](NC(=O)[C@H](Cc1c[nH]cn1)NC(=O)[C@H](Cc1ccccc1)NC(=O)[C@H](CCCCN)NC(=O)[C@H](CC(N)=O)NC(=O)[C@H](Cc1ccccc1)NC(=O)[C@H](CC(=O)O)NC(=O)[C@H](CCC(N)=O)NC(=O)[C@@H](NC(=O)[C@H](Cc1ccc(O)cc1)NC(=O)[C@@H](NC(=O)CNC(=O)[C@H](CC(C)C)NC(=O)[C@H](CCSC)NC(=O)[C@@H]1CSSC[C@H](N)C(=O)NCC(=O)N[C@@H](CC(N)=O)C(=O)N[C@@H](CC(C)C)C(=O)N[C@@H](CO)C(=O)N[C@@H]([C@@H](C)O)C(=O)N1)[C@@H](C)O)[C@@H](C)O)[C@@H](C)O)[C@@H](C)O)C(=O)NCC(=O)N[C@H](C(=O)NCC(=O)N[C@@H](C)C(=O)N1CCC[C@H]1C(N)=O)C(C)C`, for which the IC50 in assay [1] is 2450 nM.

For the compound `CC[C@H](C)[C@H](NC(=O)[C@H](C)NC(=O)[C@@H](NC(=O)[C@H](CCC(N)=O)NC(=O)[C@@H]1CCCN1C(=O)[C@H](Cc1ccccc1)NC(=O)[C@@H]1CCCNC(=O)C[C@H](NC(=O)[C@H](Cc2ccccc2)NC(=O)[C@H](CC(=O)O)NC(=O)[C@H](CCC(N)=O)NC(=O)[C@@H](NC(=O)[C@H](Cc2ccc(O)cc2)NC(=O)[C@@H](NC(=O)CNC(=O)[C@H](CC(C)C)NC(=O)[C@H](CCSC)NC(=O)[C@H](CS)NC(=O)[C@@H](NC(=O)[C@H](CO)NC(=O)[C@H](CC(C)C)NC(=O)[C@H](CC(N)=O)NC(=O)CNC(=O)[C@@H](N)CS)[C@@H](C)O)[C@@H](C)O)[C@@H](C)O)C(=O)N[C@@H](CCCCN)C(=O)N[C@@H](Cc2ccccc2)C(=O)N[C@@H](Cc2c[nH]cn2)C(=O)N1)[C@@H](C)O)C(=O)NCC(=O)N[C@H](C(=O)NCC(=O)N[C@@H](C)C(=O)N1CCC[C@H]1C(N)=O)C(C)C` (H-CGNLSTCMLGTYTQDFDKFH[Orn]FPQTAIGVGAP-NH2; lactam 17-21), the 50% inhibitory concentration (IC50) in assay [1] worked out at 173 nM.

One may read the IC50 as the midpoint of a concentration-inhibition curve. In general, Ki refers to the equilibrium dissociation constant of an inhibitor or competing ligand from its target.
